# Assay outcomes (PubChem)
# A selection: hits, their analogues and other compounds. The true share with any hit is near 1.8%.
# hiPSC survival – enhancers of human iPSC single-cell survival; 0.044% of 360,000 active; AID 602274; survival enhancement, % at 20 µM; hiPSC single-cell survival, ATPlite luminescence; 100% = ROCK inhibitor wells, 0% = DMSO; in the data active = survival enhancement above about 18%;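 note: cells exposed to compounds for 16 hours before the ATP read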
# Cneo AK release – causes C. neoformans cell lysis. lysis activity, % at 15 µM. AID 651654. 0.2% of 360,000 active. adenylate kinase release luminescence, 4 h; normalised: neutral wells 0, clomiphene wells 100;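 active = mean lysis activity across replicates of at least 80%, whatever share of replicates individually reach that level; inactive = mean lysis activity below 80%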
#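 Material – Cryptococcus neoformans yeast cells · Quantity – 5 × 10^6 yeast cells/mL · Buffer or medium – YPD medium · Compound – single dose · Timing – 4 h static compound exposure, 37 °C, read 1 h post-reagent · Signal – adenylate kinase release luminescence · Read-out basis – lysis from increased AK signal · Benchmarks – Clomiphene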
# DAGLB inhibitor – diacylglycerol lipase beta (human) inhibition; HEK293T DAGLB membrane lysate, EnzChek fluorogenic substrate; 0.059% of 340,000 active; inhibition, % at 5.17 µM; in the data active = inhibition above about 34%;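 note: 0% = enzyme with vehicle and 100% = wells lacking enzyme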
# Target sequence (Q8NCG7 whole entry, looked up): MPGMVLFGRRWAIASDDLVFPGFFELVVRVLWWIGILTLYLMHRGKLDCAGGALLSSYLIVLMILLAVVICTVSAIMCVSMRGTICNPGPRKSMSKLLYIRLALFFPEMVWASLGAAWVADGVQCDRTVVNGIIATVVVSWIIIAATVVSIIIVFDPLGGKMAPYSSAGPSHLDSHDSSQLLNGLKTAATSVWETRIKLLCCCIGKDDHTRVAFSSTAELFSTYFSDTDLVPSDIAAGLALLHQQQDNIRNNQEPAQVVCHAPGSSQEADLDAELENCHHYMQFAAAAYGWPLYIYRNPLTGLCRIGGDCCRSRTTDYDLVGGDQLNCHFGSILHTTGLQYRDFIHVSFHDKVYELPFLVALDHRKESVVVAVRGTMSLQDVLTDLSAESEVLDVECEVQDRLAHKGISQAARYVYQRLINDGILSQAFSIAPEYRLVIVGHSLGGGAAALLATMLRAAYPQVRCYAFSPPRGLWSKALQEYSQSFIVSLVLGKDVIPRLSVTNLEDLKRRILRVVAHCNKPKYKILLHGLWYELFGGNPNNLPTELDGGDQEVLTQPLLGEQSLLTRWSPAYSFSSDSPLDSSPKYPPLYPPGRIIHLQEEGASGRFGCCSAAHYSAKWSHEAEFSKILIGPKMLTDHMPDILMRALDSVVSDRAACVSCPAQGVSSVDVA
# rRNA inh HTS – selective bacterial rRNA inhibition in E. coli; E. coli WT GFP vs humanized-ribosome RFP mutants, fluorescence, 24 h; active compounds read low; DMSO median 0, no signal -100; GFP signal change (wild-type ribosome), % (concentration not given with the values); 1.6% of 350,000 active; AID 720706;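 active = significant combined selectivity score with lowered wild-type GFP, culture density cut under 30%, mutant RFP and density less affected; inactive = any of these conditions unmet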
# SKN-1 inh – C. elegans SKN-1 inhibition. inhibition, % at 21.8 µM. C. elegans VP596 Pgst-4::GFP/RFP ratio, acrylamide-induced, 24 h. AID 624304. 0.49% of 360,000 active;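 active = interference check ratio from 0.5 to 1.5 plus GFP to RFP signal ratio inhibition reaching or exceeding a fixed threshold, cut at about 30% in these data, passing the limit was not always enough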
# MT1-MMP act inh – MT1-MMP (human) activation inhibition | AID 651647 | HT1080 RFP-PRO-GFP cells, GFP/RFP ratio fluorescence, overnight; percent of plate control window, DMSO zero | GFP/RFP ratio change, % at 20 µM | 0.061% of 360,000 active;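 active = GFP/RFP ratio change of at least 30% with cell ATP level not reduced by more than half and red fluorescence within 50% of control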
#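 Test system: HT1080 RFP-PRO-GFP cells; Benchmarks: DMSO and RFP-L50D-GFP cell wells; Timing: cells overnight before dosing, compound overnight, 37 °C, 5% CO2; Compound: one 20 µM compound dose with 1% DMSO; Read-out: GFP/RFP fluorescence ratio.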
# * marks the source's active call; other numbers are inactive results; / = not tested or not shown; ! = a repeat was not active.
SMILES,hiPSC survival,Cneo AK release,DAGLB inhibitor,rRNA inh HTS,SKN-1 inh,MT1-MMP act inh
CCN(CC)CCN(C(=O)C1CCCCC1)c1nc2cc3c(cc2s1)OCO3,-0.2,13.4,-8.8,-18.1*,-0.8,3.3
Cc1cccc(Oc2coc3cc(OC(=O)c4cncc(Br)c4)ccc3c2=O)c1,-1.5,0.3,-0.6,-17.5*,-6.9,-2.5
CCCOc1ccc(-c2nnc(-c3ccco3)o2)cc1,-2.6,0.4,-13.1,/,78.6*,4.3
Cc1noc(C)c1NC(=O)N(C)C[C@H]1OCCCC[C@H](C)Oc2ccc(NC(=O)NC(C)C)cc2C(=O)N([C@@H](C)CO)C[C@@H]1C,/,89.8*,/,2.1,/,/
CC(C)CC(C(=O)Oc1ccc2c3c(c(=O)oc2c1)CCC3)N1C(=O)c2ccccc2C1=O (stereo not drawn),4.7,-0.1,-0.3,/,35.3*,0.3
Cc1cc(C(=O)Nc2ccc(Cl)cc2)c(C)n1-c1ccccc1,-0.9,-19.0,/,-40.3*,5.7,1.2
CCC(=O)Nc1sc(Cc2ccc3c(c2)OCO3)c(C)c1C(N)=O,-0.5,/,2.0,-26.3*,1.6,2.4
Cn1nc(C(F)(F)F)c(-c2ccc(Br)cc2)c1NC(=O)c1ccco1,-0.4,-2.2,-2.8,-32.3*,7.7,5.3
C[C@@H]1CN([C@@H](C)CO)C(=O)c2cc(NC(=O)Nc3cccc4ccccc34)ccc2O[C@@H]1CN(C)C(=O)Nc1ccc(C(F)(F)F)cc1,/,-6.5,/,-8.1,/,/
Cn1nc(C(F)(F)F)c(-c2ccc(F)cc2)c1NC(=O)Nc1ccc(F)cc1,0.1,-2.0,/,-30.2*,4.9,6.1
N#C/C(=N\Nc1ccc(S(=O)(=O)N2CCCCC2)cc1)C(N)=S,0.3,8.0,11.1,-31.8*,-4.2,3.6
Cc1ccc(NC(=O)CS(=O)CC(=O)Nc2ccc(N3CCOCC3)cc2)cc1Cl (stereo not drawn),3.9,0.2,1.6,/,11.5,2.6
COC(=O)c1ccccc1NC(=O)c1nc(S(=O)(=O)Cc2ccccc2)ncc1Cl,10.7,-0.2,1.2,4.9,5.3,0.9
COc1ccccc1S(=O)(=O)N[C@@H]1CC[C@@H](CCNC(=O)C2CCOCC2)O[C@@H]1CO,/,-1.9,/,-0.4,/,/
O=c1/c(=C/c2ccc(O)cc2)sc2n1CCCN=2,-1.4,/,0.7,/,6.6,-5.2
CN(C)CCN(C(=O)c1ccc2c(c1)OCCO2)c1nc2cc3c(cc2s1)OCO3,-0.6,-0.8,-0.8,-2.2,0.3,-2.6
Cc1ccc(NC(=O)CN(C)CC(=O)Nc2ccc(N3CCOCC3)cc2)cc1F,4.2,/,3.6,-21.4*,8.1,0.5
CCN(CC)CCN(C(=O)c1ccc2ccccc2c1)c1nc2ccc(OC)cc2s1,-0.1,0.9,-4.5,-19.4*,-5.9,-1.5
O=C(Nc1ccc(F)cc1)N1CC(=O)N2[C@H](CO)[C@H](c3ccc(C#Cc4ccccc4)cc3)[C@@H]2C1,/,/,/,-7.9,/,/
C[C@@H]1CCCCO[C@@H](CN(C)Cc2ccncc2)[C@@H](C)CN([C@@H](C)CO)C(=O)c2cc(NC(=O)c3ccncc3)ccc2O1,/,88.9*,/,7.7,/,/
C[C@@H]1CN([C@@H](C)CO)C(=O)c2cc(NC(=O)Nc3ccccc3)ccc2O[C@H]1CN(C)C(=O)Nc1ccc(C(F)(F)F)cc1,/,1.0,/,-5.2,/,/
COCCNC(=O)C[C@@H]1C[C@@H]2c3cc(NC(=O)c4cccnc4)ccc3O[C@@H]2[C@H](CO)O1,/,38.7,/,4.0,/,/
C[C@H](CO)N1C[C@H](C)[C@H](CN(C)Cc2ccncc2)Oc2ccc(NC(=O)c3ccncc3)cc2CC1=O,/,-1.2,/,0.9,/,/
COc1cc(/C=c2\s/c(=C\C(=O)C(C)(C)C)[nH]c2=O)cc(OC)c1OC,-0.2,/,-1.6,-18.2*,-8.2,10.0
O=[N+]([O-])c1cccc2ccc(/C=C/c3ccc(F)cc3)nc12,3.1,-20.8,-4.1,/,36.5*,2.8
SMILES,hiPSC survival,Cneo AK release,DAGLB inhibitor,rRNA inh HTS,SKN-1 inh,MT1-MMP act inh
CC(C)(C)C(=O)/C=c1\[nH]c(=O)/c(=C\c2ccc(C#N)cc2)s1,6.2,-7.6,0.0,/,5.1,-6.1
COc1ccc(NC(=O)Nc2ccc3c(c2)[C@@H]2C[C@@H](CC(=O)N(C)C)O[C@H](CO)[C@@H]2O3)cc1,/,-16.2,/,1.0,/,/
CCN(CC)c1ccc(/C=C2/C(=O)c3ccc(C(=O)O)cc3C2=O)cc1,-2.3,/,-100.2,-0.3,52.0*,-30.2
CCOC(=O)C1CCN(c2ncnc3c(C)csc23)CC1,0.1,/,-8.9,-25.4*,15.4,4.4
CN1CCN(C2Cc3cc(F)ccc3Sc3ccc(Cl)cc32)CC1 (stereo not drawn),-0.6,5.1,-4.0,-54.3,-9.5,-5.5
COc1ccc(NC(=O)Nc2ccc3c(c2)C(=O)N([C@H](C)CO)C[C@@H](C)[C@@H](CN(C)Cc2ccc4c(c2)OCO4)OCCCC[C@@H](C)O3)cc1,/,0.2,/,0.4,/,/
CC(C)(C)c1ccc(/C=C/C(=O)c2ccc(NC3=NCCCS3)cc2)cc1,-1.8,/,4.2,-19.8,-6.2,-15.8
O=C(NC(c1ccc(-c2ccccc2)cc1)c1cnccn1)C1CCN(Cc2ccc(Oc3ccccc3)cc2)CC1 (stereo not drawn),1.5,-3.2,/,33.4,-1.2,3.7
COCC(=O)N(C)C[C@H]1Oc2cc(-c3ccc(C)cc3)ccc2S(=O)(=O)N([C@H](C)CO)C[C@@H]1C,/,19.2,/,-7.8,/,/
CCOC(=O)N1CCN(CCC(=O)Nc2ccc(Br)c(C)c2)CC1,-0.4,/,0.5,-22.7*,-5.0,3.9
COc1ccc(CN(C)C[C@H]2OCCCC[C@@H](C)Oc3ccc(NC(=O)c4ccccc4)cc3C(=O)N([C@H](C)CO)C[C@@H]2C)cc1,-3.0,101.9*!,2.7,-2.2,-17.3,-1.9
Cc1cc2c(sc3ccccc32)c(C)n1,-0.1,3.0,-5.1,-23.6*,16.9,2.2
Cc1cccc(NC(=S)NNC(=O)c2csc3c2CCC(C)C3)c1 (stereo not drawn),-1.4,4.7,2.0,-40.2*,-8.7,-2.1
COc1ccc(S(=O)(=O)N(CCc2ccccc2)CC(=O)NCCCO)cc1,-0.4,/,-0.3,/,-5.6,-0.6
O=C(N[C@@H]1CC[C@@H](CCn2cc(-c3cccnc3)nn2)O[C@@H]1CO)c1ccccc1F,/,22.3,/,5.4,/,/
Cc1ccc(S(=O)(=O)N/N=C\c2cn(CC(N)=O)c3ccccc23)cc1C,0.3,2.4,0.8,-22.8*,-9.5,0.8
Cc1cc(C)c2ccc3c(C)c(C)nc3c2[nH]1,-0.3,/,-4.7,-16.7,53.2*,-9.5
C[C@@H]1CN([C@@H](C)CO)C(=O)c2cc(NC(=O)Nc3cccc4ccccc34)ccc2O[C@@H]1CN(C)C(=O)Nc1ccccc1,/,107.2*,/,-0.5,/,/
Cc1cccc(-c2ccc([C@@H]3[C@H](CO)N4CCCCN(S(=O)(=O)c5cccc(C)c5)C[C@@H]34)cc2)c1,/,5.5,/,-27.7*,/,/
C[C@@H]1CCCCO[C@H](CN(C)CC2CCCCC2)[C@@H](C)CN([C@H](C)CO)C(=O)c2cc(NS(=O)(=O)c3cccs3)ccc2O1,/,-2.2,/,2.8,/,/
Cc1cc(NC(=O)CSc2nc3ccccc3c(=O)n2Cc2ccc(F)cc2)no1,-3.9,/,-1.2,/,31.5*,-4.4
c1ccc(OCc2nc3ccccc3s2)cc1,2.5,-4.5,-4.6,/,48.5*,0.2
C[C@H](CO)N1C[C@H](C)[C@@H](CN(C)S(C)(=O)=O)Oc2cc(C#Cc3ccccc3)ccc2S1(=O)=O,/,90.7*,/,-4.8,/,/
